Data as given in ChEMBL document CHEMBL3864121, “Development of ebsulfur analogues as potent antibacterials against methicillin-resistant Staphylococcus aureus” (Bioorg Med Chem, 2016).
Activity calls are given as the source filed them.

Legend:
Staphylococcus aureus [1] = test: Antibacterial activity against methicillin-sensitive Staphylococcus aureus ATCC 6538 measured after overnight incubation by broth double-dilution method; format: functional
Procedure, shortened: (§1)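 MIC by broth double-dilution in liquid Mueller-Hinton medium. Values are reported in µg/mL.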

Staphylococcus aureus [2] = test: Antibacterial activity against methicillin-sensitive Staphylococcus aureus ATCC 25923 measured after overnight incubation by broth double-dilution method; format: functional; procedure, shortened: as §1
Staphylococcus aureus [3] = test: Antibacterial activity against methicillin-sensitive Staphylococcus aureus ATCC 29213 measured after overnight incubation by broth double-dilution method; format: functional; procedure, shortened: as §1
Staphylococcus aureus [4] = test: Antibacterial activity against methicillin-resistant Staphylococcus aureus ATCC 33591 measured after overnight incubation by broth double-dilution method; format: functional; procedure, shortened: as §1
Staphylococcus aureus [5] = test: Antibacterial activity against methicillin-resistant Staphylococcus aureus 1 measured after overnight incubation by broth double-dilution method; format: functional; procedure, shortened: as §1
Staphylococcus aureus [6] = test: Antibacterial activity against methicillin-resistant Staphylococcus aureus 2 measured after overnight incubation by broth double-dilution method; format: functional; procedure, shortened: as §1
Staphylococcus aureus [7] = test: Antibacterial activity against methicillin-resistant Staphylococcus aureus BRS3 measured after overnight incubation by broth double-dilution method; format: functional; procedure, shortened: as §1
Staphylococcus aureus [8] = test: Antibacterial activity against methicillin-resistant Staphylococcus aureus C1 measured after overnight incubation by broth double-dilution method; format: functional; procedure, shortened: as §1
Staphylococcus aureus [9] = test: Antibacterial activity against methicillin-resistant Staphylococcus aureus C2 measured after overnight incubation by broth double-dilution method; format: functional; procedure, shortened: as §1
Staphylococcus aureus [10] = test: Antibacterial activity against methicillin-resistant Staphylococcus aureus C7 measured after overnight incubation by broth double-dilution method; format: functional; procedure, shortened: as §1
Staphylococcus aureus [11] = test: Antibacterial activity against methicillin-resistant Staphylococcus aureus C14 measured after overnight incubation by broth double-dilution method; format: functional; procedure, shortened: as §1
Staphylococcus aureus [12] = test: Antibacterial activity against methicillin-resistant Staphylococcus aureus C16 measured after overnight incubation by broth double-dilution method; format: functional; procedure, shortened: as §1
Staphylococcus aureus [13] = test: Antibacterial activity against methicillin-resistant Staphylococcus aureus C19 measured after overnight incubation by broth double-dilution method; format: functional; procedure, shortened: as §1
Staphylococcus aureus [14] = test: Antibacterial activity against methicillin-resistant Staphylococcus aureus G1 measured after overnight incubation by broth double-dilution method; format: functional; procedure, shortened: as §1
Staphylococcus aureus [15] = test: Antibacterial activity against methicillin-resistant Staphylococcus aureus G6 measured after overnight incubation by broth double-dilution method; format: functional; procedure, shortened: as §1
Staphylococcus aureus [16] = test: Antibacterial activity against methicillin-resistant Staphylococcus aureus G12 measured after overnight incubation by broth double-dilution method; format: functional; procedure, shortened: as §1
Staphylococcus aureus [17] = test: Antibacterial activity against methicillin-resistant Staphylococcus aureus G14 measured after overnight incubation by broth double-dilution method; format: functional; procedure, shortened: as §1
Staphylococcus aureus [18] = test: Antibacterial activity against methicillin-resistant Staphylococcus aureus NRS4 measured after overnight incubation by broth double-dilution method; format: functional; procedure, shortened: as §1
Staphylococcus aureus [19] = test: Antibacterial activity against methicillin-resistant Staphylococcus aureus NRS51 measured after overnight incubation by broth double-dilution method; format: functional; procedure, shortened: as §1
Staphylococcus aureus [20] = test: Antibacterial activity against methicillin-resistant Staphylococcus aureus NRS77 measured after overnight incubation by broth double-dilution method; format: functional; procedure, shortened: as §1
Staphylococcus aureus [21] = test: Antibacterial activity against methicillin-resistant Staphylococcus aureus S14 measured after overnight incubation by broth double-dilution method; format: functional; procedure, shortened: as §1
Staphylococcus aureus [22] = test: Antibacterial activity against methicillin-resistant Staphylococcus aureus S17 measured after overnight incubation by broth double-dilution method; format: functional; procedure, shortened: as §1
Staphylococcus aureus [23] = test: Antibacterial activity against methicillin-resistant Staphylococcus aureus S22 measured after overnight incubation by broth double-dilution method; format: functional; procedure, shortened: as §1
Staphylococcus aureus [24] = test: Antibacterial activity against methicillin-resistant Staphylococcus aureus S24 measured after overnight incubation by broth double-dilution method; format: functional; procedure, shortened: as §1
Staphylococcus aureus [25] = test: Antibacterial activity against methicillin-resistant Staphylococcus aureus USA100 measured after overnight incubation by broth double-dilution method; format: functional; procedure, shortened: as §1
Staphylococcus aureus [26] = test: Antibacterial activity against methicillin-resistant Staphylococcus aureus USA200 measured after overnight incubation by broth double-dilution method; format: functional; procedure, shortened: as §1
Staphylococcus aureus [27] = test: Antibacterial activity against methicillin-resistant Staphylococcus aureus USA300 measured after overnight incubation by broth double-dilution method; format: functional; procedure, shortened: as §1
Staphylococcus aureus [28] = test: Antibacterial activity against methicillin-resistant Staphylococcus aureus USA600 measured after overnight incubation by broth double-dilution method; format: functional; procedure, shortened: as §1
[29] = test system: Staphylococcus epidermidis; test: Antibacterial activity against Staphylococcus epidermidis ATCC 35984 measured after overnight incubation by broth double-dilution method; format: functional; conditions: RP62A
Procedure, shortened: (§2)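 MIC by broth double-dilution in Mueller-Hinton medium. Re-testing at the time-kill inoculum used 1×10^6 CFU/mL.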

Enterococcus faecalis [30] = test: Antibacterial activity against Enterococcus faecalis ATCC 29212 measured after overnight incubation by broth double-dilution method; format: functional; procedure, shortened: as §2
Enterococcus faecalis [31] = test: Antibacterial activity against Enterococcus faecalis ATCC 49533 measured after overnight incubation by broth double-dilution method; format: functional; procedure, shortened: as §2
Enterococcus faecium = test: Antibacterial activity against Enterococcus faecium BM4105-RF measured after overnight incubation by broth double-dilution method; format: functional; procedure, shortened: as §1
Enterococcus = test: Antibacterial activity against Vancomycin-resistant Enterococcus measured after overnight incubation by broth double-dilution method; format: functional; procedure, shortened: as §1
Listeria monocytogenes = test: Antibacterial activity against Listeria monocytogenes ATCC 19115 measured after overnight incubation by broth double-dilution method; format: functional; procedure, shortened: as §2
[32] = test system: Mycolicibacterium smegmatis; test: Antibacterial activity against Mycobacterium smegmatis MC2-155 measured after overnight incubation by broth double-dilution method; format: functional; conditions: str. MC2 155; procedure, shortened: as §1
Acinetobacter baumannii = test: Antibacterial activity against Acinetobacter baumannii ATCC 19606 measured after overnight incubation by broth double-dilution method; format: functional; procedure, shortened: as §2
Enterobacter cloacae = test: Antibacterial activity against Enterobacter cloacae ATCC 13047 measured after overnight incubation by broth double-dilution method; format: functional; conditions: subsp. cloacae ATCC 13047; procedure, shortened: as §1
Escherichia coli = test: Antibacterial activity against Escherichia coli MC1061 measured after overnight incubation by broth double-dilution method; format: functional; procedure, shortened: as §1
Klebsiella pneumoniae = test: Antibacterial activity against Klebsiella pneumoniae ATCC 27736 measured after overnight incubation by broth double-dilution method; format: functional; procedure, shortened: as §1
Pseudomonas aeruginosa = test: Antibacterial activity against Pseudomonas aeruginosa ATCC 27853 measured after overnight incubation by broth double-dilution method; format: functional; procedure, shortened: as §2
Salmonella enterica = test: Antibacterial activity against Salmonella enterica ATCC 14028 measured after overnight incubation by broth double-dilution method; format: functional; procedure, shortened: as §2
[33] = test system: Staphylococcus epidermidis; test: Antibacterial activity against Staphylococcus epidermidis ATCC 12228 measured after overnight incubation by broth double-dilution method; format: functional; procedure, shortened: as §2
Staphylococcus aureus [34] = test: Bacteriostatic activity against methicillin-resistant Staphylococcus aureus S22 at 0.5 times MIC measured up to 3 to 6 hrs by time kill analysis; format: functional
Staphylococcus aureus [35] = test: Bacteriostatic activity against methicillin-resistant Staphylococcus aureus S22 at MIC measured up to 3 to 6 hrs by time kill analysis; format: functional
Staphylococcus aureus [36] = test: Bactericidal activity against methicillin-resistant Staphylococcus aureus S22 at 4 times MIC measured after 24 hrs by time kill analysis; format: functional
Staphylococcus aureus [37] = test: Antibiofilm activity against methicillin-sensitive Staphylococcus aureus ATCC 6538 assessed as reduction of biofilm at […] ug/ml measured after 24 hrs by crystal violet staining based method relative to untreated control; format: functional; design: scale not given: the % may be the effect or the level left
Staphylococcus aureus [38] = test: Antibiofilm activity against methicillin-sensitive Staphylococcus aureus ATCC 6538 assessed as reduction in biofilm mass at 2 ug/ml measured after 24 hrs by crystal violet staining based method relative to control; format: functional; design: scale not given: the % may be the effect or the level left
[39] = test system: Staphylococcus epidermidis; test: Antibiofilm activity against Staphylococcus epidermidis ATCC 35984 assessed as reduction of biofilm at […] ug/ml measured after 24 hrs by crystal violet staining based method relative to control; format: functional, RP62A; design: scale not given: the % may be the effect or the level left
[40] = Cytotoxicity against mouse RBCs assessed as hemolysis up to […] measured after 1 hr; format: toxicity, Erythrocyte; conditions: mouse red blood cells, read-out: Activity
[41] = Cytotoxicity against HEK293 cells assessed as cell death up to 10 ug/ml measured after 24 hrs by resazurin dye-based fluorescence analysis relative to untreated control; format: toxicity; conditions: human, hek293, 24 h
Staphylococcus aureus [42] = test: Antibacterial activity against methicillin-resistant Staphylococcus aureus S22 using 1 10^6CFU/ml measured after overnight incubation by broth double-dilution method; format: functional
Mus musculus = organism: Mus musculus; test: Cytotoxicity against mouse RBCs assessed as hemolysis at 0.24 to 31.2 ug/ml measured after 1 hr; format: toxicity; conditions: erythrocyte
Procedure, shortened: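 Murine red blood cells were exposed to compounds at various concentrations, with amikacin as a control. Percent hemolysis was scored against untreated cells (0%) and 1% Triton X (100%).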

O=c1c2ccccc2[se]n1-c1ccccc1 [EBSELEN]
2 µg/mL: MIC (Staphylococcus aureus [1]) | MIC (Staphylococcus aureus [3]) | MIC (Staphylococcus aureus [6]) | MIC (Staphylococcus aureus [8]) | MIC (Staphylococcus aureus [11]) | MIC (Staphylococcus aureus [14]) | MIC (Staphylococcus aureus [25]) | MIC (Staphylococcus aureus [26])
3.9 µg/mL: MIC (Staphylococcus aureus [2]) | MIC (Staphylococcus aureus [12]) | MIC (Staphylococcus aureus [20]) | MIC (Staphylococcus aureus [27]) | MIC (Staphylococcus aureus [28])
active: Activity (Staphylococcus aureus [34]) | Activity (Staphylococcus aureus [35]) | Activity (Staphylococcus aureus [36]) | Activity (Staphylococcus aureus [42])
0.5 µg/mL: MIC (Staphylococcus aureus [4]) | MIC (Staphylococcus aureus [10]) | MIC (Staphylococcus aureus [24]) | MIC (Enterococcus faecalis [30]) | MIC (Enterococcus faecium)
15.6 µg/mL: MIC (Acinetobacter baumannii)
Non-Toxic: Activity [41]
60%: Activity (Staphylococcus aureus [38])
≤ 20%: hemolysis at 1 h [40]
1 µg/mL: MIC (Staphylococcus aureus [9]) | MIC (Staphylococcus aureus [13]) | MIC (Staphylococcus aureus [15]) | MIC (Staphylococcus aureus [16]) | MIC (Staphylococcus aureus [17]) | MIC (Staphylococcus aureus [19]) | MIC (Staphylococcus aureus [22]) | MIC (Staphylococcus aureus [23]) | MIC (Enterococcus) | MIC (Listeria monocytogenes)
7.8 µg/mL: MIC (Staphylococcus aureus [7]) | MIC (Staphylococcus aureus [18]) | MIC [32] | MIC (Escherichia coli)
20%: Activity (Staphylococcus aureus [37]) | Activity [39]
≤ 0.25 µg/mL: MIC (Staphylococcus aureus [5]) | MIC (Staphylococcus aureus [21]) | MIC (Enterococcus faecalis [31])
> 125 µg/mL: MIC (Enterobacter cloacae) | MIC (Klebsiella pneumoniae) | MIC (Pseudomonas aeruginosa) | MIC (Salmonella enterica) | MIC [33]
0.25 µg/mL: MIC [29]

CC(C)c1cccc(-n2sc3ccccc3c2=O)c1
> 125 µg/mL: MIC (Enterococcus faecalis [30]) | MIC (Enterococcus faecalis [31]) | MIC (Enterobacter cloacae) | MIC (Klebsiella pneumoniae) | MIC (Pseudomonas aeruginosa) | MIC (Salmonella enterica) | MIC [33]
50 - 60%: Activity [39]
> 20%: Activity [41]
active: Activity (Staphylococcus aureus [42])
≤ 0.25 µg/mL: MIC (Staphylococcus aureus [3]) | MIC (Staphylococcus aureus [4]) | MIC (Staphylococcus aureus [5]) | MIC (Staphylococcus aureus [6]) | MIC (Staphylococcus aureus [8]) | MIC (Staphylococcus aureus [9]) | MIC (Staphylococcus aureus [10]) | MIC (Staphylococcus aureus [12]) | MIC (Staphylococcus aureus [13]) | MIC (Staphylococcus aureus [14]) | MIC (Staphylococcus aureus [19]) | MIC (Staphylococcus aureus [21]) | MIC (Staphylococcus aureus [22]) | MIC (Staphylococcus aureus [24]) | MIC (Staphylococcus aureus [27]) | MIC (Staphylococcus aureus [28]) | MIC (Enterococcus)
15.6 µg/mL: MIC (Escherichia coli)
31.3 µg/mL: MIC (Acinetobacter baumannii)
Non-Toxic: Activity (Mus musculus)
3.9 µg/mL: MIC (Enterococcus faecium)
1 µg/mL: MIC (Staphylococcus aureus [7]) | MIC (Staphylococcus aureus [18]) | MIC (Staphylococcus aureus [23]) | MIC (Listeria monocytogenes) | MIC [32]
≤ 20%: hemolysis at 1 h [40]
0.5 µg/mL: MIC (Staphylococcus aureus [2]) | MIC (Staphylococcus aureus [11]) | MIC (Staphylococcus aureus [15]) | MIC (Staphylococcus aureus [16]) | MIC (Staphylococcus aureus [17]) | MIC (Staphylococcus aureus [20]) | MIC (Staphylococcus aureus [25]) | MIC (Staphylococcus aureus [26])
0.25 µg/mL: MIC [29]
